# Measurements as given in ChEMBL document CHEMBL2321803, “Antitrypanosomal lead discovery: identification of a ligand-efficient inhibitor of Trypanosoma cruzi CYP51 and parasite growth” (J Med Chem, 2013).
# Calls of active or inactive are those of the source. The calls are words filed in the database; no cut-off is given here.
# Experiments:
# Trypanosoma cruzi [1] = assay: Antitrypanosomal activity against Trypanosoma cruzi trypomastigote infected in mouse NIH/3T3 cells after 96 hrs by luciferase reporter gene assay; conditions: NIH/3T3, 96 h
# NIH3T3 = assay: Cytotoxicity against mouse NIH/3T3 cells; format: cell-based
# Procedure, shortened: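 Counterscreen on uninfected NIH 3T3 cells grown in DMEM with 10% FBS at 37 °C and 5% CO₂, run alongside the 96 h infection assay. EC50 is the mean of three independent experiments performed on different days.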
# [2] = Selectivity index, ratio of EC50 for mouse NIH/3T3 cells to EC50 for Trypanosoma cruzi trypomastigote; format: toxicity, cell-based, NIH3T3; conditions: read-out: Ratio EC50
# [3] = biological target: Sterol 14-alpha demethylase (Trypanosoma cruzi (strain CL Brener), UniProt Q7Z1V1); assay: Binding affinity to Trypanosoma cruzi recombinant full length CYP51 by spectrophotometric analysis
# Procedure, shortened: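 Purified full-length T. cruzi CYP51 (2 μM) was titrated with ligand at 0.5–10 μM, recording type 2 difference spectra at 350–450 nm, 25 °C. Apparent Kd came from ΔA425–390 versus free ligand, fitted to a rectangular hyperbola.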
# Trypanosoma cruzi [4] = assay: Antitrypanosomal activity against Trypanosoma cruzi trypomastigote infected in mouse NIH/3T3 cells at 9.5 uM incubated for 3 days post infection by DAPI-staining based immunofluorescence assay; format: functional, organism-based; conditions: NIH3T3
# Procedure, shortened: (§1)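 NIH-3T3 cells on coverslips were infected 2 h with trypomastigotes (Tulahuen β-gal or Y luciferase), washed, then given drug for 3 days. Cells were fixed in 4% paraformaldehyde, permeabilised with Triton X-100 and stained with rabbit anti-T. cruzi (1:2000) plus Alexa 488 secondary and DAPI. Imaged at 60× oil, 50 fields per condition.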
# Trypanosoma cruzi [5] = assay: Antitrypanosomal activity against Trypanosoma cruzi Y infected in mouse NIH/3T3 cells after 48 to 72 hrs by luciferase reporter gene assay
# Trypanosoma cruzi [6] = assay: Antitrypanosomal activity against Trypanosoma cruzi Tulahuen infected in mouse NIH/3T3 cells after 48 to 72 hrs by beta-galactosidase reporter gene assay
# [7] = Metabolic stability in rat microsomes after 20 mins in presence of quinidine; format: ADME, Microsome
# Procedure, shortened: (§2)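 Liver microsomes (human, mouse or rat), with or without CYP inhibitor. Read-out is percent of compound metabolized at 20 min.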
# Trypanosoma cruzi [8] = assay: Antitrypanosomal activity against Trypanosoma cruzi trypomastigote infected in mouse NIH/3T3 cells at 0.4 uM incubated for 3 days post infection by DAPI-staining based immunofluorescence assay; format: functional, organism-based; conditions: NIH3T3
# Procedure, shortened: as §1
# [9] = Metabolic stability in mouse microsomes after 20 mins in presence of ketoconazole; format: ADME, Microsome
# Procedure, shortened: as §2
# Trypanosoma cruzi [10] = assay: Antitrypanosomal activity against Trypanosoma cruzi Y infected in […] cells after 24 hrs by luciferase reporter gene assay; format: functional, organism-based
# Procedure, shortened: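 Y strain expressing firefly luciferase, trypomastigotes from LLC-MK2 cultures, infecting NIH/3T3 host cells (50 000 cells and 50 000 parasites per well). Drug added at infection (top 50 μM, DMSO <0.5%, duplicates) and washed out at 24, 48 or 72 h. D-luciferin at 150 μg/mL final added at 96 h, luminescence read 1 s. EC50 relative to 4 μM amphotericin B maximal inhibition.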
# Plasma [11] = assay: Metabolic stability in mouse plasma after 1 to 4 hrs; format: ADME, cell-free
# [12] = Metabolic stability in human microsomes after 20 mins in presence of quinidine; format: ADME, Microsome
# Procedure, shortened: as §2
# Caco-2 = assay: Permeability across human Caco2 cells; format: ADME, cell-based
# [13] = Metabolic stability in human microsomes after 20 mins; format: ADME, Microsome; conditions: read-out: Stability
# Procedure, shortened: as §2
# Plasma [14] = assay: Plasma protein binding in mouse; format: ADME, cell-free
# Plasma [15] = assay: Plasma protein binding in human; format: ADME, cell-free
# hERG (KCNH2) [16] = biological target: T1, hERG (KCNH2) (Homo sapiens, UniProt Q12809); assay: Inhibition of human ERG at 10 uM relative to control
# Plasma [17] = assay: Metabolic stability in human plasma after 1 to 4 hrs; format: ADME, cell-free
# Trypanosoma cruzi [18] = assay: Antitrypanosomal activity against Trypanosoma cruzi Tulahuen […] after 24 hrs by beta-galactosidase reporter gene assay; format: functional, organism-based; conditions: LLC-MK2
# [19] = Metabolic stability in mouse microsomes after 20 mins; format: ADME, Microsome; conditions: read-out: Stability
# Procedure, shortened: as §2
# [20] = Metabolic stability in rat microsomes after 20 mins; format: ADME, Microsome; conditions: read-out: Stability
# Procedure, shortened: as §2
# [21] = Metabolic stability in human microsomes after 20 mins in presence of ketoconazole; format: ADME, Microsome
# Procedure, shortened: as §2
# hERG (KCNH2) [22] = biological target: T1, hERG (KCNH2); assay: Inhibition of human ERG at 1 uM relative to control
# [23] = Metabolic stability in mouse microsomes after 20 mins in presence of quinidine; format: ADME, Microsome
# Procedure, shortened: as §2
# [24] = Metabolic stability in rat microsomes after 20 mins in presence of ketoconazole; format: ADME, Microsome
# Procedure, shortened: as §2
# Chain of Sterol 14-alpha demethylase (Q7Z1V1 whole entry): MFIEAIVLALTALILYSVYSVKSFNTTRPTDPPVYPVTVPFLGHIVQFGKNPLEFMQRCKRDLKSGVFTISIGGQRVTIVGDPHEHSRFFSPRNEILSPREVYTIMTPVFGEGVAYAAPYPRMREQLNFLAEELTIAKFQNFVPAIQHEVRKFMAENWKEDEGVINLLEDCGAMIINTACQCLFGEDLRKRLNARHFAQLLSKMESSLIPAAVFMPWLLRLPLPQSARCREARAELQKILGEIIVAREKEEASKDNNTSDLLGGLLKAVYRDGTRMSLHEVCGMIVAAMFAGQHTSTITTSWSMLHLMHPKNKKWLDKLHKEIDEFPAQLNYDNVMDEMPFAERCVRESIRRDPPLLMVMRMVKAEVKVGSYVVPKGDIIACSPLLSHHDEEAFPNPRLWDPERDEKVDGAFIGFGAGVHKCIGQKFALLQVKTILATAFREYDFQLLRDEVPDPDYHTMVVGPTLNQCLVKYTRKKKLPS
# T1 sequence (Q12809 whole entry): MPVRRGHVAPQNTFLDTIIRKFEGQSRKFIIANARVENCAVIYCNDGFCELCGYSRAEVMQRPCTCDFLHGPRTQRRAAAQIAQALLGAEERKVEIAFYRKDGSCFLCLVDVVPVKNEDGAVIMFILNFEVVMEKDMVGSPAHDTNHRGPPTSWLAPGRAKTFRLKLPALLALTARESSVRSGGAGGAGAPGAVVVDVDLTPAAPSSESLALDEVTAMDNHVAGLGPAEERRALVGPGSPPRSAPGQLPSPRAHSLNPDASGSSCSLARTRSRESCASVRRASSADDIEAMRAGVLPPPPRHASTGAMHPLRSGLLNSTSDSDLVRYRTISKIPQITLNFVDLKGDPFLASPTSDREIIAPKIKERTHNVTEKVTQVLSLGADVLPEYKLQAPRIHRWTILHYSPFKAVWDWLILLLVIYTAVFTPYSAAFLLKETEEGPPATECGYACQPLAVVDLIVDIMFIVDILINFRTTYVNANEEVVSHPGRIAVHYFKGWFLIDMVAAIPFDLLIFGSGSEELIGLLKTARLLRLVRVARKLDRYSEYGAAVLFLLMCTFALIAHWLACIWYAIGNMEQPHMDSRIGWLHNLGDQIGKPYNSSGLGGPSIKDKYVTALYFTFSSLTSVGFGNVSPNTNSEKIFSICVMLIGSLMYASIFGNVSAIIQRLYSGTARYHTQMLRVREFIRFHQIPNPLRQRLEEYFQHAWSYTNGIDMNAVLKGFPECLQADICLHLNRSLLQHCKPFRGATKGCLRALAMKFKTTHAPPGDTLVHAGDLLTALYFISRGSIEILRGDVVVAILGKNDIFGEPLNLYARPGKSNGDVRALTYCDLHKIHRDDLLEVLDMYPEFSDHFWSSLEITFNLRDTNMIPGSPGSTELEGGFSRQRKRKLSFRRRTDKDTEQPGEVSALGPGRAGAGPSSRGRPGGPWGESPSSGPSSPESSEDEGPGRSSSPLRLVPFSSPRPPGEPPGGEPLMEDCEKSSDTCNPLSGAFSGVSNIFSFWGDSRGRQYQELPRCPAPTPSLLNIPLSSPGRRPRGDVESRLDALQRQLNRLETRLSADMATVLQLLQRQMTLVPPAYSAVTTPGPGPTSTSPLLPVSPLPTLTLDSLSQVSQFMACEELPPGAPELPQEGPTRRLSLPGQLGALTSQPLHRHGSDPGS
Structure (SMILES),EC50 (Trypanosoma cruzi [1]),EC50 (NIH3T3),selectivity ratio [2],also measured
Cc1cc(OCCCCCCn2ccnc2)cc(C)c1Cl,0.023 µM,–,–,–
Cc1cc(Oc2cccc(Cn3ccnn3)c2)cc(C)c1Cl,1.1 µM,66.8 µM,–,–
Cc1cc(Oc2cccc(Cn3ccc4ccccc43)c2)cc(C)c1Cl,10.7 µM,> 100 µM,–,–
Clc1ccc(CCOc2cccc(Cn3ccnc3)c2)cc1,0.53 µM,71.1 µM,134,–
Cc1nnc(Cc2cccc(Oc3cc(C)c(Cl)c(C)c3)c2)o1,3.4 µM,6.2 µM,–,–
Cc1ccccc1Oc1cccc(Cn2ccnc2)c1,0.711 µM,79.3 µM,112,Kd [3]: 0.18 µM
Cc1nnc(-c2cccc(Oc3cc(C)c(Cl)c(C)c3)c2)o1,14.1 µM,46.1 µM,–,–
Cc1cc(C)cc(Oc2cccc(Cn3ccnc3)c2)c1,0.33 µM,> 100 µM,> 300,–
Clc1ccc(Oc2cccc(Cn3ccnc3)c2)cc1,0.65 µM,> 100 µM,> 150,–
O=C(Cn1ccnc1[N+](=O)[O-])NCc1ccccc1 [BENZNIDAZOLE],1.9 µM,> 50 µM,–,Activity (Trypanosoma cruzi [4]): Active; Activity (Trypanosoma cruzi [5]): Active; Activity (Trypanosoma cruzi [6]): Active
Cc1nnc(-c2cccc(Oc3cc(C)c(Cl)c(C)c3)c2)s1,12.3 µM,> 100 µM,–,–
Cc1cc(Oc2cccc(Cn3cccn3)c2)cc(C)c1Cl,2.8 µM,> 100 µM,–,–
Cc1cc(OCCCCn2ccnc2)cc(C)c1Cl,0.0051 µM,–,–,–
Cc1cc([N+](=O)[O-])ccc1Nc1cccc(Cn2ccnc2)c1,0.072 µM,> 100 µM,> 1000,–
Cc1cccc(Oc2cccc(Cn3ccnc3)c2)c1,0.33 µM,78.7 µM,238,–
Cc1cccc(OCCCCCn2ccnc2)c1,0.443 µM,–,–,–
Cc1cc(Oc2cccc(Cn3nccn3)c2)cc(C)c1Cl,5.4 µM,> 100 µM,–,–

Structure (SMILES),EC50 (Trypanosoma cruzi [1]),EC50 (NIH3T3),selectivity ratio [2],also measured
Cc1cc(Oc2cccc(Cn3ncc4ccccc43)c2)cc(C)c1Cl,13.4 µM,> 100 µM,–,–
Cc1cc(Oc2cccc(Cn3cnc4ccccc43)c2)cc(C)c1Cl,3.7 µM,40 µM,–,–
Cc1cc(Oc2cccc(Cn3cnnc3)c2)cc(C)c1Cl,11.2 µM,> 100 µM,–,–
Cc1nnc(Cc2cccc(Oc3cc(C)c(Cl)c(C)c3)c2)s1,2.2 µM,3.8 µM,–,–
Cc1cc(Oc2cccc(CN3CCN(C)CC3)c2)cc(C)c1Cl,6.2 µM,29.7 µM,–,–
c1ccc(Oc2cccc(Cn3ccnc3)c2)cc1,1.63 µM,> 100 µM,> 60,–
Clc1ccc(COc2cccc(Cn3ccnc3)c2)cc1,0.042 µM,76.2 µM,1810,–
Cc1cc(OCCCCCn2ccnc2)cc(C)c1Cl,0.0025 µM,–,–,–
Cc1cc(Oc2cccc(CN3CCOCC3)c2)cc(C)c1Cl,3.7 µM,> 100 µM,–,–
O=C(N[C@@H](Cn1ccnc1)c1ccccc1)c1ccc(-c2ccc(Cl)cc2)cc1,–,–,–,Kd [3]: 0.07 µM
c1ccc(-c2cccc(Oc3cccc(Cn4ccnc4)c3)c2)cc1,0.282 µM,34 µM,121,–
Cc1cc(Oc2cccc(Cn3cc4ccccc4n3)c2)cc(C)c1Cl,9.8 µM,> 100 µM,–,–
O=C(Nc1cccc(Cl)c1)Nc1ccccc1-n1ccnc1,0.461 µM,–,–,–
COc1cccc(Nc2cccc(Cn3ccnc3)c2)c1,0.167 µM,> 100 µM,> 500,Kd [3]: 0.21 µM
Cc1cc(Oc2cccc(Cn3cncn3)c2)cc(C)c1Cl,1.1 µM,75.9 µM,–,–
Cc1cc(Oc2cccc(Cn3ccnc3)c2)cc(C)c1Cl,0.08 µM,13.5 µM,169,Stability [7]: Stable; Activity (Trypanosoma cruzi [8]): Active; Stability [9]: Stable; Activity (Trypanosoma cruzi [10]): Active; Stability (Plasma [11]): 4%; Stability [12]: Stable; permeability (Caco-2): 20.97 ×10⁻⁶ cm/s; remaining at 20 min [13]: 39%; PPB (Plasma [14]): > 99.8%; Kd [3]: 0.067 µM; PPB (Plasma [15]): > 99.8%; inhibition at 10 µM (hERG (KCNH2) [16]): 94%; Stability (Plasma [17]): -9.7%; Activity (Trypanosoma cruzi [18]): Active; remaining at 20 min [19]: 29%; remaining at 20 min [20]: 36%; Stability [21]: Stable; inhibition at 1 µM (hERG (KCNH2) [22]): 19%; Stability [23]: Stable; Stability [24]: Stable
